Measurements: PubChem BioAssay
Activity calls are given as the source filed them.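 Rule for the calls, unless noted: active = potentiation averaged over duplicate wells exceeding buffer-only control mean by more than 3 SD; inactive = the rest.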

Tested on: not listed separately
Assay: nonspecific flux increase, KCNQ1-free cells – parental CHO cells, counter-screen for KCNQ1 potentiator project (AID 493006;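 active = duplicate-averaged activation above buffer control mean plus 5 SD of those controls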;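 for activation: fluorescence ratio of max minus min over baseline after K+ and Tl+ depolarization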)
Details: parental CHO-K1 cells, FluxOR thallium flux, at 10 µM; stronger effect = higher value
In short: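 Assay system: parental CHO-K1 cells lacking KCNQ1, loaded with FluxOR thallium dye; timing: dye 90 min RT, compound 20 min RT; signal: kinetic thallium-flux fluorescence; repeats: duplicate wells per compound, percent values averaged; benchmarks: buffer and R-L3 controls; reagent: Potassium/thallium depolarization pulse; read-out: fluorescence change ratio scaled 0% buffer, 100% R-L3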
In the case of `CC(Oc1ccc(Br)cc1)C(=O)N1CCC(C(N)=O)CC1` (stereo not drawn), the outcome is reported as “inactive”. In the case of `CCN(CC)CC(=O)Nc1ccc2c(c1)Nc1ccccc1CC2`, the activation is reported as 234% (active). With `Cc1ccc(C2c3c(-c4ccccc4O)n[nH]c3C(=O)N2Cc2ccncc2)cc1` (stereo not drawn) the outcome was “inactive”.

Molecular target: Potassium voltage-gated channel subfamily KQT member 1 (Homo sapiens) (UniProt P51787)
Sequence (P51787 whole entry, looked up): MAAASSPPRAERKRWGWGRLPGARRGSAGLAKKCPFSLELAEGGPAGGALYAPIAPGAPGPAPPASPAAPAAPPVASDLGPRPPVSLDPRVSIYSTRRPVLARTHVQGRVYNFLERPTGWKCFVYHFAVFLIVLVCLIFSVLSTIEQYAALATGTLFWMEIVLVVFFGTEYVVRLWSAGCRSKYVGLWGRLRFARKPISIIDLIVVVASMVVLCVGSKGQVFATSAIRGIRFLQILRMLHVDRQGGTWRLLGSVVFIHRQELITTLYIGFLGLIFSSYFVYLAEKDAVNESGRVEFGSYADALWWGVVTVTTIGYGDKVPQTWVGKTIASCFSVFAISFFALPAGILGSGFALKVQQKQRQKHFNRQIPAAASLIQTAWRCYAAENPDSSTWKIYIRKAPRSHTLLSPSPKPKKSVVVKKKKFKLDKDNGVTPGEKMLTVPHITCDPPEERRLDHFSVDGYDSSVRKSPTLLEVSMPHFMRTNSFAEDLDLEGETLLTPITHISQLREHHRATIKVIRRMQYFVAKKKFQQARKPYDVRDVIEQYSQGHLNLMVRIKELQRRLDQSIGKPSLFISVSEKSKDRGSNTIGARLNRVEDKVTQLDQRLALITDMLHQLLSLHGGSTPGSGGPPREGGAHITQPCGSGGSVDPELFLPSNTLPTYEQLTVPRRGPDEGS
Assay: enhancement of KCNQ1 channel thallium flux – FluxOR thallium flux, CHO cells, duplicates, confirmation (AID 493007);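 for outcome: cells depolarized by a potassium plus thallium sulfate stimulus after compound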
Details: KCNQ1 cell line, FluxOR thallium flux fluorescence, at 10 µM; stronger effect = higher value, % of reference activator effect, buffer zero
In short: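 material = CHO cells stably expressing the KCNQ1 potassium channel | repeats = duplicate wells per compound | measure = percent activation between buffer and R-L3 responses | signal = FluxOR thallium-flux fluorescence, kinetic read | schedule = FluxOR dye loading 90 min, compound exposure 20 min, room temperature | control set = buffer and R-L3 controls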
In the case of `CSc1ccccc1C(=O)NC1CCCc2ccccc21` (stereo not drawn), the outcome is reported as “inactive”. For `CCOc1cc(CNCCCN2CCOCC2)ccc1OCC(=O)NC(C)(C)C`, the outcome was “inactive”. For `C=CCN1C(=O)C(CC(=O)NCC)SC1=Nc1ccc(S(N)(=O)=O)cc1` (stereo not drawn), the outcome was “inactive”. In the case of `OCCN1CCN(c2ncnc3c2sc2nc(N4CCOCC4)c4c(c23)CCC4)CC1`, the potentiation is reported as 19% (active). For `CC12CCC(C/C1=N\N=C1\NC(=O)/C(=C\c3ccc(Cl)cc3)S1)C2(C)C` (stereo not drawn), the potentiation was 74.5% (active). For `Cc1sc(NC(=O)CS(=O)(=O)c2ccccc2)c(C#N)c1C`, the outcome was “inactive”. With `Cc1nn2c(NCc3ccccn3)cc(C(C)C)nc2c1-c1ccccc1` the outcome was “inactive”. For `C=CCn1c(SCN2C(=O)c3ccccc3C2=O)nc2ccc(Cl)cc2c1=O`, the outcome was “inactive”. In the case of `COc1ccc(NC(=S)N2CCC(C(O)(c3ccccc3)c3ccccc3)CC2)cc1`, the outcome is reported as “inactive”. In the case of `Cc1ccc(C)c(NC(=S)NNC(=O)c2cc3c(s2)CCC(C)C3)c1` (stereo not drawn), the potentiation is reported as 48.5% (active). For `CC1(C)N=C(N)NC(Nc2cccc(Br)c2)=N1`, the outcome was “inactive”. In the case of `O=C(c1ccccn1)c1ncc(C(F)(F)F)cc1Cl`, the outcome is reported as “inactive”. In the case of `COc1cccc(C(=O)NNC(=O)C(=O)Nc2ccc(C)c(Cl)c2)c1`, the potentiation is reported as 99% (active). For `Cc1cc(Br)ccc1OCC(=O)NNC(=O)c1cnccn1`, the outcome was “inactive”. For `Cc1cc(/C=N/NC(=O)CC#N)c(C)n1-c1ccc([N+](=O)[O-])cc1`, the outcome was “inactive”.
